Screening results as filed in PubChem.
A selection: hits, their analogues and other compounds. The true share with any hit is near 0.72%.
bIAP act: intestinal alkaline phosphatase (bovine) activation; activation factor at 20 µM; purified bovine IAP, CDP-star luminescence, 30 min; active compounds read high; fold of DMSO-control signal, blank-subtracted; 200,000 compounds, 0.17% hits;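 active = activation factor of 2 or more at 20 µM, a signal rise over negative controls twice the positive control's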
hIAP block: blocks human intestinal alkaline phosphatase; purified IAP, CDP-Star luminescence, 30 min; P09923; inhibition, % at 10 µM; 330,000 compounds, 0.12% hits;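 active = inhibition reaching a set limit with compound at 10 µM in the primary screen, cut at about 35% in these data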;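 also: plate controls were DMSO wells with enzyme for no effect and no-enzyme buffer wells for full effect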
Target sequence (P09923 whole entry, looked up): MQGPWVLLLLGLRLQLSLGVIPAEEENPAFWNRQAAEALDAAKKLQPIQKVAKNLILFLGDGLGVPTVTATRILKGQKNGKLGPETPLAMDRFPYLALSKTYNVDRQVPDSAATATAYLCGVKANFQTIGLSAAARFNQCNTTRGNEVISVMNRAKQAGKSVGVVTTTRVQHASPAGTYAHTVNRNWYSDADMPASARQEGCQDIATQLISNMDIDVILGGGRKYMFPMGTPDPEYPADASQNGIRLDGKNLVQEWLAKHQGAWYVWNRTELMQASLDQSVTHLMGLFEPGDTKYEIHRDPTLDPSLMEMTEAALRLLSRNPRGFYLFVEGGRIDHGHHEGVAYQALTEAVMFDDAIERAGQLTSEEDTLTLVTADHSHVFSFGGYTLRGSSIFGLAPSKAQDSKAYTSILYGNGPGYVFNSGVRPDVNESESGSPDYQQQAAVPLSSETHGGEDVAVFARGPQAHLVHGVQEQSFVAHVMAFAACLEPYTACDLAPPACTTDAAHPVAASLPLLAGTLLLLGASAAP
hIAP activ: human IAP activation. activation factor at 10 µM. P09923. purified human IAP, CDP-Star luminescence, 30 min; active compounds read high; 1 = vehicle-only enzyme, 0 = enzyme-free background. 330,000 compounds, 0.16% hits;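 active = activation factor of the enzyme at least 2-fold when tested at 20 µM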
mIAP inh: blocks mouse intestinal alkaline phosphatase | purified mouse IAP, CDP-Star luminescence, 30 min | inhibition, % at 10 µM | 330,000 compounds, 0.2% hits | AID 2806;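 active = inhibition of at least 40% at 10 µM in the primary screen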;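 also: plate controls were DMSO with enzyme for no effect and no enzyme wells for full effect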
bIAP inh: intestinal alkaline phosphatase (bovine) inhibition; purified bovine IAP, CDP-star luminescence, 30 min; inhibition, % at 20 µM; 190,000 tested, under 10 active; AID 1019;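 active = over 50% inhibition of intestinal alkaline phosphatase at 20 µM in the single-dose screen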
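Incubation: 30 min reaction at room temperature / Material: purified bovine intestinal alkaline phosphatase (IAP) enzyme / Input: enzyme at 1/65,000,000 dilution / Dosing: 20 µM single dose / Signal: CDP-star luminescence signal / Reagent: CDP-star chemiluminescent phosphatase substrate, 30 µM final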
mIAP act: increases mouse intestinal alkaline phosphatase activity. activation factor at 10 µM. 330,000 compounds, 0.24% hits. muIAP, CDP-Star luminescence, 30 min; active compounds read high; 1 = vehicle-only enzyme signal, 0 = enzyme-free wells;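 active = activation factor of at least 2 at 20 µM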
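System: Mouse IAP enzyme | Also added: CDP-Star substrate | Dosing: Compounds dispensed in DMSO | Schedule: 30 min enzyme-substrate-compound incubation at room temperature | Technique: Chemiluminescence readout | Control set: DMSO-only wells and no-enzyme negative control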
Active calls of the source: *; i = inactive; . = no result shown.

SMILES	bIAP act	hIAP block	hIAP activ	mIAP inh	bIAP inh	mIAP act
COc1ccc(S(=O)(=O)N2CCC(C(=O)N[C@H](C(=O)N3CCCCCC3)C(C)C)CC2)cc1	.	-7	1.1	6	.	0.94
CCOC(=O)NC(=O)CSc1ccc(S(=O)(=O)N(C)C2CCCCC2)cn1	.	-4	1	1	.	0.99
S=C(NCCNCc1ccccc1)NC1CCCCC1	0.9	-10	1.1	-109	5	2.1*
Cc1ccc(O)c(NC(=O)CSc2n[nH]c(-c3ccccc3)n2)c1	.	-4	1	6	.	0.94
COc1cccc(NC(=O)NCCCSC2CCCCC2)c1	0.8	12	0.89	-126	16	2.3*
COc1ccc(C(=O)Nc2cccc(C)c2)cc1S(=O)(=O)N1CCOCC1	1.1	13	0.87	2	-6	0.98
COc1ccc2[nH]c3c(NCCC4=CCCCC4)ncnc3c2c1	2.1*	.	.	.	-113	.
O=C(Nc1ccc(S(=O)(=O)N2CCCCC2)cc1)c1ccccc1Cl	0.8	14	0.86	-1	19	1
O=C(Nc1cc(Cl)cc(Cl)c1)C(c1ccccc1)N1CCCCC1 (stereo not given)	1	-12	1.1	-198	5	3*
CC(C)c1ccc(C(C)NC(=S)NC2CCCCC2)cc1 (stereo not given)	.	-46	1.5	-116	.	2.2*
O=C(COC(=O)c1ccccc1-n1cnnn1)c1ccc(F)cc1	.	5	0.95	5	.	0.95
O=C(Oc1ccccc1C(=O)N1CCOCC1)c1ccc(Br)cc1	2.2*	-2	1	11	-118	0.89
CC(C)n1c(C(O)c2ccc3c(c2)OCO3)nc2ccccc21 (stereo not given)	2.6*	12	0.88	0	-165	1
CNC[C@@H]1Oc2ccc(NC(=O)Nc3ccccc3)cc2C(=O)N([C@@H](C)CO)C[C@H]1C	.	-8	1.1	-132	.	2.3*
CC(=O)Nc1ccc(C2=NN(c3ccccc3)C(c3ccccc3)C2)cc1 (stereo not given)	.	-42	1.4	-134	.	2.3*
CC(CC(=O)Nc1ccc(Cl)c(S(=O)(=O)N2CCOCC2)c1)c1ccccc1 (stereo not given)	.	1	0.99	-7	.	1.1
N#Cc1c(NCCN)nc(NCc2ccccc2)c2c1CCN(Cc1ccccc1)C2	3*	.	.	.	-195	.
CCN(CC)S(=O)(=O)c1ccc(N2CCOCC2)c(NC(=O)c2c3c(nc4ccccc24)CCC3)c1	0.5	12	0.88	5	47	0.95
CC(C)C[C@@]12C(=O)N(c3cccc(Br)c3)C(=O)N1[C@H](c1ccc(Cl)cc1)[C@@H]1C(=O)N(C3CCCCC3)C(=O)[C@@H]12	.	16	0.84	46*	.	0.54
Cc1ccc(N=Cc2c(O)c3ccccc3oc2=O)c(C)c1	.	14	0.86	46*	.	0.54
CC(NC(=S)Nc1ccc(OC(F)F)c(Cl)c1)C(C)(C)C (stereo not given)	0.9	-46	1.5	-248	7	3.5*
CCN(CC)CCNc1ncnc2c1[nH]c1ccc(OC)cc12	.	-12	1.1	-11	.	1.1
COc1ccc(-c2cc(NCc3ccccn3)n3ncnc3n2)cc1	7.4*	2	0.98	-81	i	1.8
COc1ccc2[nH]c3c(=O)n4c(nc3c2c1)SCCC4	1	5	0.95	5	2	0.95
O=S(=O)(Nc1nc2ccccc2nc1NCc1ccco1)c1ccc(Cl)cc1	1.1	-9	1.1	10	-14	0.9
SMILES	bIAP act	hIAP block	hIAP activ	mIAP inh	bIAP inh	mIAP act
CC(Sc1nnc(-c2ccco2)o1)C(=O)Nc1ccc(OC(F)F)cc1 (stereo not given)	.	-10	1.1	51*	.	0.49
COC(=O)c1ccc(NC(=O)Nc2ccc(F)cc2F)cc1	1	-4	1	-80	-5	1.8
COc1cccc(NS(=O)(=O)c2cn(C)c(=O)n(C)c2=O)c1	5.1*	16	0.84	-6	-409	1.1
Cc1ccc(NC(=S)NC(C)CCc2ccccc2)cc1C (stereo not given)	1	2	0.98	-151	5	2.5*
CC1CC(C)CN(S(=O)(=O)c2ccc(NC(=O)[C@@H]3CCCN3C(=O)c3cccs3)cc2)C1 (stereo not given in full)	.	11	0.89	50*	.	0.5
CC1(C)CC2(CCO1)C(Nc1ccccc1)=NC(=S)N2CC(N)=O (stereo not given)	.	-16	1.2	-9	.	1.1
C[C@H]1CN([C@@H](C)CO)C(=O)c2cccc(NC(=O)Nc3ccc(C(F)(F)F)cc3)c2O[C@@H]1CN(C)S(=O)(=O)c1ccc(Cl)cc1	.	-2	1	-111	.	2.1*
O=C(/C=C/c1ccc(O)c(O)c1)c1ccccc1O	.	70*	0.3	32	.	0.68
Cc1ccc(C)c(C(C)NC(=S)NCc2ccc(F)cc2)c1 (stereo not given)	.	8	0.92	-117	.	2.2*
Cc1nn(C(=O)CCC(=O)NCCc2ccccc2)c2ccccc12	.	13	0.87	4	.	0.95
CCc1ccc(CN2C(=O)c3ccccc3C2C(=O)NC(C)CC)cc1 (stereo not given)	.	-6	1.1	3	.	0.97
COc1cc(OC)c(OC)cc1/C=N/NC(=O)c1cc(-c2cccn2C)n[nH]1	1.2	4	0.96	3	-22	0.97
Cc1cc(C)nc(N2CCCC(C(=O)Nc3nc4ccc(S(C)(=O)=O)cc4s3)C2)n1 (stereo not given)	5.3*	7	0.93	4	-430	0.96
O=C(NC(=S)Nc1ccc2c(c1)C(=O)c1ccccc1C2=O)c1ccc(F)cc1	0.9	4	0.96	0	6	1
Cc1oc(S(=O)(=O)N2CCCCC2)cc1NC(=O)Nc1ccc(F)cc1	.	-15	1.2	-106	.	2.1*
Cc1[nH]c2nc3ccccc3n2c(=O)c1CCC(C)C	.	-14	1.1	12	.	0.88
CC(C)(C)c1ccc(NC(=O)COc2ccc(-n3ccnc3)cc2)cc1	2.6*	-7	1.1	-23	-165	1.2
CC(C)COc1ccc(CNC(=S)Nc2ccccc2)cc1Cl	.	-33	1.3	-149	.	2.5*
COc1cccc(C(=O)Nc2cccc3ccccc23)c1	.	14	0.85	1	.	0.99
C[C@@H](C(=O)Nc1ccc(SC(F)F)cc1)N1C(=O)C2CCCCC2C1=O (stereo not given in full)	.	11	0.89	-10	.	1.1
O=C1S/C(=C\C=C\c2ccco2)C(=O)N1c1ccc(O)cc1	1.6	1	0.99	80*	-59	0.2
OCCNc1ncnc2c1nnn2Cc1ccccc1	.	10	0.91	-9	.	1.1
COc1ccc(CCNC(=O)CSc2nc3[nH]ncc3c(=O)n2-c2ccc(C)c(Cl)c2)cc1OC	0.6	.	.	.	36	.
Cc1ccc(C)c(NC(=O)CCC(=O)NNC(=S)Nc2ccccc2)c1	1.5	-80	1.8	21	-47	0.79
